System: not listed separately
Test: Inhibition of v-src from baculovirus culture
Settings: not given
Procedure, shortened: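 pp60v-src from v-src baculovirus-infected insect cells, bound via monoclonal antibody to 0.65 μm latex beads. Activity was measured as ³²P incorporation from [γ-³²P]ATP into poly[(glu)4(tyr)1] substrate.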

| SMILES | IC50 |
| --- | --- |
| CC(=O)C1C(=S)N(C)c2ccccc21 (configuration not stated) | > 50 µM |
| CC1C(=S)N(C)c2ccccc21 (configuration not stated) | > 100 µM |
| CN1C(=S)C(C(=O)c2ccco2)c2ccccc21 (configuration not stated) | 10.8 µM |
| CN(C)CCCn1c(SSc2c(C(=O)Nc3ccccc3)c3ccccc3n2CCCN(C)C)c(C(=O)Nc2ccccc2)c2ccccc21 | 5.6 µM |
| CN1C(=S)C(C(=O)Nc2ccccc2)c2ccccc21 (configuration not stated) | 10 µM |

Target: T1, Epidermal growth factor receptor (Homo sapiens, UniProt P00533)
Test: Inhibitory concentration compound against EFGR tyrosine kinase obtained from plasma membrane vesicles from cultured A431 cells
Assay type: cell-free, A-431
Settings: not given

T1 sequence (P00533 whole entry): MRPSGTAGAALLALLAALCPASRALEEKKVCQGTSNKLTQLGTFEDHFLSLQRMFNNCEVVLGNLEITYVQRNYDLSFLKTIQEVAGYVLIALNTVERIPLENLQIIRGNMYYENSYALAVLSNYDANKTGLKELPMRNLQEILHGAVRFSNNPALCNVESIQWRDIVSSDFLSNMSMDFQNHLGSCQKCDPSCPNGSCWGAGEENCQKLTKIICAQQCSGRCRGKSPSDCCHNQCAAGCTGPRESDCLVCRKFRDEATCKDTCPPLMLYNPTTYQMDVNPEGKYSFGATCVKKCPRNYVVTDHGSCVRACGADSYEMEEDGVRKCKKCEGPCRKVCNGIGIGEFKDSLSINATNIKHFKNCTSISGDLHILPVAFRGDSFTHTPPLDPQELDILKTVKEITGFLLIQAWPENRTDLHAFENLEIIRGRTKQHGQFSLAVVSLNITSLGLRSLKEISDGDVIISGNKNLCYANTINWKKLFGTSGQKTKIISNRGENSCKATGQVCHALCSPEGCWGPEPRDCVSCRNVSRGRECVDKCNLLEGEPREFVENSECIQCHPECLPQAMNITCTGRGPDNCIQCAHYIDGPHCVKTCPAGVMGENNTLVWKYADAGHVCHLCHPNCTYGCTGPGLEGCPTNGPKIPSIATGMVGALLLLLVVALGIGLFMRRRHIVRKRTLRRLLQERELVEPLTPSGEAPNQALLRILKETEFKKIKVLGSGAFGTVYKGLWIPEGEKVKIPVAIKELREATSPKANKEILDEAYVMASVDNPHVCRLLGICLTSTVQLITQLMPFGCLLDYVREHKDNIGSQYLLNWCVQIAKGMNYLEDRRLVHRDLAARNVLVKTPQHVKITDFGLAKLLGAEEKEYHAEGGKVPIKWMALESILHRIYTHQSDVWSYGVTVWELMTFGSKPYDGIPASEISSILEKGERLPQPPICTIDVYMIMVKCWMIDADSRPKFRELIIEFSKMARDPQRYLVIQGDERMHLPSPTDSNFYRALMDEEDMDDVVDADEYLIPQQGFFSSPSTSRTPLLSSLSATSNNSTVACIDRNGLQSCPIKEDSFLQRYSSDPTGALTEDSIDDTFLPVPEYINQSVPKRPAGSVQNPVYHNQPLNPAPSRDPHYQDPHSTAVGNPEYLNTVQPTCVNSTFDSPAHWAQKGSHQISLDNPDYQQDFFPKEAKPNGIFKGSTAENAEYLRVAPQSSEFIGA

| SMILES | IC50 |
| --- | --- |
| NC(Cc1c(SSc2[nH]c3ccccc3c2CC(N)C(=O)NCc2ccccc2)[nH]c2ccccc12)C(=O)NCc1ccccc1 (configuration not stated) | 3.3 µM |
| Cn1c(SSc2c(C(=O)Nc3cccs3)c3ccccc3n2C)c(C(=O)Nc2cccs2)c2ccccc21 | > 100 µM |
| COC(=O)c1ccccc1NC(=O)c1c(SSc2c(C(=O)Nc3ccccc3C(=O)OC)c3ccccc3n2C)n(C)c2ccccc12 | > 100 µM |
| c1ccc(-c2c(SSc3[nH]c4ccccc4c3-c3ccccc3)[nH]c3ccccc23)cc1 | 100 µM |
| Cc1c(SSc2c(C)c3ccccc3n2C)n(C)c2ccccc12 | > 100 µM |
| COC(=O)c1ccc(NC(=O)c2c(SSc3c(C(=O)Nc4ccc(C(=O)OC)cc4)c4ccccc4n3C)n(C)c3ccccc23)cc1 | > 100 µM |
| Cn1c(SSc2c(C(=O)NCc3ccccc3)c3ccccc3n2C)c(C(=O)NCc2ccccc2)c2ccccc21 | 1.7 µM |
| CNC(=O)c1c(SSc2[nH]c3ccccc3c2C(=O)NC)[nH]c2ccccc12 | 6.1 µM |
| CN(C(=O)c1c(SSc2c(C(=O)N(C)c3ccccc3)c3ccccc3n2C)n(C)c2ccccc12)c1ccccc1 | > 100 µM |
| Cn1c(SSc2c(C(=O)Nc3ccncc3)c3ccccc3n2C)c(C(=O)Nc2ccncc2)c2ccccc21 | > 100 µM |
| Cn1c(SSc2c(C(=O)Nc3cccnc3)c3ccccc3n2C)c(C(=O)Nc2cccnc2)c2ccccc21 | > 100 µM |
| O=C(NCc1ccccc1)c1c(SSc2[nH]c3ccccc3c2C(=O)NCc2ccccc2)[nH]c2ccccc12 | 15 µM |
| O=C(Nc1ccccc1)c1c(SSc2[nH]c3ccccc3c2C(=O)Nc2ccccc2)[nH]c2ccccc12 | 100 µM |
| Cn1c(SSc2c(C(=O)Nc3ccccn3)c3ccccc3n2C)c(C(=O)Nc2ccccn2)c2ccccc21 | 47 µM |
| CCn1c(SSc2c(C(=O)Nc3ccccc3)c3ccccc3n2CC)c(C(=O)Nc2ccccc2)c2ccccc21 | > 100 µM |
| CNC(=O)c1c(SSc2c(C(=O)NC)c3ccccc3n2C)n(C)c2ccccc12 | 1.8 µM |
| Cn1c(SSc2c(C(=O)c3ccccc3)c3ccccc3n2C)c(C(=O)c2ccccc2)c2ccccc21 | > 100 µM |
| Cn1c(SSc2c(C(=O)c3ccco3)c3ccccc3n2C)c(C(=O)c2ccco2)c2ccccc21 | 7.7 µM |
| COC(=O)c1cccc(NC(=O)c2c(SSc3c(C(=O)Nc4cccc(C(=O)OC)c4)c4ccccc4n3C)n(C)c3ccccc23)c1 | > 100 µM |
| CN(C)CCNC(=O)c1c(SSc2c(C(=O)NCCN(C)C)c3ccccc3n2C)n(C)c2ccccc12 | 17.5 µM |
| Cn1c(SSc2c(C(=O)Nc3ccccc3)c3ccccc3n2C)c(C(=O)Nc2ccccc2)c2ccccc21 | 10.9 µM |
| Cc1ccc(S(=O)(=O)c2c(SSc3[nH]c4ccccc4c3S(=O)(=O)c3ccc(C)cc3)[nH]c3ccccc23)cc1 | 28.7 µM |

Target: not listed separately
Test: Inhibitory concentration of the against pp60v-src tyrosine kinase obtained from v-src baculovirus-infected insect cells
Settings: not given

| SMILES | IC50 |
| --- | --- |
| Cn1c(SSc2c(C(=O)Nc3ccccc3)c3cc(C(F)(F)F)ccc3n2C)c(C(=O)Nc2ccccc2)c2cc(C(F)(F)F)ccc21 | 5.8 µM |
| Cn1c(SSc2c(C(=O)Nc3ccccc3)c3ccccc3n2C)c(C(=O)Nc2ccccc2)c2ccccc21 | 3.2 µM |

Target: T1, Epidermal growth factor receptor
Test: Inhibition of EFGR tyrosine kinase from A431 cells
Assay type: cell-based
Settings: A-431
Procedure, shortened: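 Enzyme source was the native EGFR complex in plasma membrane vesicles shed from cultured A431 epidermoid carcinoma cells. Kinase activity was measured as ³²P incorporation from added [γ-³²P]ATP into a 6:3:1 random copolymer of glutamate, alanine and tyrosine.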

| SMILES | FC50 |
| --- | --- |
| CC(=O)C1C(=S)N(C)c2ccccc21 (configuration not stated) | > 100 µM |
| COC(=O)c1ccc(C(=O)C2C(=S)N(C)c3ccccc32)cc1 (configuration not stated) | > 100 µM |
| CC1C(=S)N(C)c2ccccc21 (configuration not stated) | > 100 µM |
| CN1C(=S)C(C(=O)c2ccc(C(=O)O)cc2)c2ccccc21 (configuration not stated) | 8.7 µM |
| CN1C(=S)C(C(=O)c2ccccc2)c2ccccc21 (configuration not stated) | > 100 µM |
| CN1C(=S)C(C(=O)c2ccco2)c2ccccc21 (configuration not stated) | > 100 µM |
| CN(C)CCCn1c(SSc2c(C(=O)Nc3ccccc3)c3ccccc3n2CCCN(C)C)c(C(=O)Nc2ccccc2)c2ccccc21 | 26 µM |
| CN1C(=S)C(C(=O)Nc2ccccc2)c2ccccc21 (configuration not stated) | 1 µM |
